{
  "source": "ChEMBL document CHEMBL4610063",
  "about": "“Mangiferin: A promising natural xanthone from Mangifera indica for the control of acyclovir - resistant herpes simplex virus 1 infection” (Bioorg Med Chem, 2020)",
  "key": {"Human alphaherpesvirus 1 [1]": {"test_system": "Human alphaherpesvirus 1", "experiment": "Antiviral activity against ACV-resistant Herpes simplex virus 1 AR-29 infected in female Balb/c mouse assessed as change in epidermis thickness at 0.7% w/w applied topically 5 times a day at 3 hrs interval for 10 days measured on day 10 post infection by H and E staining based histological analysis", "assay_type": "functional, organism-based"}, "[2]": {"experiment": "Selectivity index, ratio of CC50 for African green monkey Vero cells to IC50 for Herpes simplex virus 1 AR-29 infected in African green monkey Vero cells", "assay_type": "toxicity", "settings": "read-out: Ratio CC50/IC50", "in_short": "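SI = CC50 (Vero, MTT, 72 h) / IC50 from plaque reduction with mangiferin added at infection (0 h) against HSV-1 AR-29 or KOS; IC50 by linear regression of viral inhibition curves.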"}, "Human alphaherpesvirus 1 [3]": {"test_system": "Human alphaherpesvirus 1", "experiment": "Antiviral activity against ACV-sensitive Herpes simplex virus 1 KOS infected in male Balb/c mouse assessed as reduction in ulcerated lesion at 0.7% w/w applied topically 5 times a day at 3 hrs interval for 10 days measured on day 5 post infection", "assay_type": "functional, organism-based", "settings": "strain KOS", "in_short": "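Balb/c mice (5 weeks, 22–27 g; six per group, sexes tested separately) had the right mid-flank depilated under i.p. anaesthesia and needle-scarified 24 h later. They were inoculated with 70 μL HSV-1 KOS (10^5 PFU/mL). From 4 h post-infection, O/W emulsion with 0.7% w/w mangiferin or ACV cream (50 mg/g) was applied topically 5 times daily for 10 days. Lesions were scored daily.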"}, "Human alphaherpesvirus 1 [4]": {"test_system": "Human alphaherpesvirus 1", "experiment": "Antiviral activity against ACV-sensitive Herpes simplex virus 1 KOS infected in male Balb/c mouse assessed as change in dermis thickness at 0.7% w/w applied topically 5 times a day at 3 hrs interval for 10 days measured on day 10 post infection by H and E staining based histological analysis", "settings": "strain KOS"}, "Human alphaherpesvirus 1 [5]": {"test_system": "Human alphaherpesvirus 1", "experiment": "Antiviral activity against ACV-sensitive Herpes simplex virus 1 KOS infected in African green monkey Vero cells assessed as inhibition of viral infection at 3.12 ug/ml measured after 72 hrs by crystal violet staining based plaque reduction assay relative to control", "assay_type": "functional", "settings": "Human alphaherpesvirus 1, strain KOS", "in_short": "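Vero monolayers infected with HSV-1 KOS (10^5 PFU/mL) with mangiferin (3.12, 6.25, 12.5, 25 μg/mL) added at infection (0 h). Overlay of nutrient agarose with 25 mM MgCl2; plaques counted after 72 h at 37 °C, 5% CO2, fixed in 20% formaldehyde/PBS and stained with 0.5% crystal violet. %VI versus virus control; triplicate experiments.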"}, "Human alphaherpesvirus 1 [6]": {"test_system": "Human alphaherpesvirus 1", "experiment": "Antiviral activity against ACV-resistant Herpes simplex virus 1 AR-29 infected in African green monkey Vero cells assessed as inhibition of viral infection at 12.5 ug/ml measured after 72 hrs by crystal violet staining based plaque reduction assay relative to control", "assay_type": "functional", "settings": "Human alphaherpesvirus 1, AR-29, Vero", "in_short": "(§1)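 Plaque reduction in Vero cells. Mangiferin at 3.12, 6.25, 12.5 or 25 μg/mL is added at infection (0 h) with HSV-1 (10^5 PFU/mL). Agarose overlay with 25 mM MgCl2, 72 h at 37 °C/5% CO2, 20% formaldehyde fix, 0.5% crystal violet stain. %VI is taken against virus control. IC50 comes from linear regression of inhibition curves. Triplicate independent experiments.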"}, "Human alphaherpesvirus 1 [7]": {"test_system": "Human alphaherpesvirus 1", "experiment": "Antiviral activity against ACV-resistant Herpes simplex virus 1 AR-29 infected in male Balb/c mouse assessed as change in dermis thickness at 0.7% w/w applied topically 5 times a day at 3 hrs interval for 10 days measured on day 10 post infection by H and E staining based histological analysis", "assay_type": "functional, organism-based"}, "Human alphaherpesvirus 1 [8]": {"test_system": "Human alphaherpesvirus 1", "experiment": "Antiviral activity against ACV-sensitive Herpes simplex virus 1 KOS infected in African green monkey Vero cells assessed as inhibition of viral infection at 12.5 ug/ml measured after 72 hrs by crystal violet staining based plaque reduction assay relative to control", "assay_type": "functional", "settings": "Human alphaherpesvirus 1, strain KOS", "in_short": "as §1"}, "Human alphaherpesvirus 1 [9]": {"test_system": "Human alphaherpesvirus 1", "experiment": "Antiviral activity against ACV-resistant Herpes simplex virus 1 AR-29 infected in African green monkey Vero cells assessed as suppression of viral replication by measuring reduction in ICP4 production at 12.5 ug/ml measured after 24 hrs by immunofluorescence assay relative to control", "assay_type": "functional", "parameters": "scale not given: the % may be the effect or the level left", "in_short": "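Vero cells on coverslips, infected with HSV-1 AR-29 and given mangiferin (1.56–12.5 μg/mL) at 0 h. At 24 h they are acetone-fixed (−20 °C, 20 min) and blocked with 2% skim milk. Stained with mouse anti-ICP4 and FITC anti-mouse IgG. 100 cells per coverslip are scored by fluorescence microscopy, inhibition relative to infected untreated cells. Duplicate experiments.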"}, "Human alphaherpesvirus 1 [10]": {"test_system": "Human alphaherpesvirus 1", "experiment": "Antiviral activity against ACV-sensitive Herpes simplex virus 1 KOS infected in African green monkey Vero cells assessed as suppression of viral replication by measuring reduction in ICP4 production at 12.5 ug/ml measured after 24 hrs by immunofluorescence assay relative to control", "assay_type": "functional, strain KOS", "parameters": "scale not given: the % may be the effect or the level left", "in_short": "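Vero cells on coverslips infected with HSV-1 KOS and given mangiferin 1.56–12.5 μg/mL at 0 h. At 24 h cells fixed in cold acetone, blocked with skim milk, stained with mouse anti-ICP4 and FITC anti-mouse IgG; 100 cells per coverslip scored by fluorescence microscopy. Inhibition relative to infected untreated cells; duplicate independent experiments.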"}, "Human alphaherpesvirus 1 [11]": {"test_system": "Human alphaherpesvirus 1", "experiment": "Antiviral activity against ACV-resistant Herpes simplex virus 1 AR-29 infected in male Balb/c mouse assessed as change in epidermis thickness at 0.7% w/w applied topically 5 times a day at 3 hrs interval for 10 days measured on day 10 post infection by H and E staining based histological analysis", "assay_type": "functional, organism-based"}, "Human alphaherpesvirus 1 [12]": {"test_system": "Human alphaherpesvirus 1", "experiment": "Virucidal activity against ACV-sensitive Herpes simplex virus 1 KOS infected in African green monkey Vero cells assessed as inhibition of viral inhibition at 25 ug/mL measured after 1 hr by plaque reduction assay relative to control", "assay_type": "functional", "settings": "Human alphaherpesvirus 1, strain KOS", "in_short": "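HSV-1 KOS suspension incubated with mangiferin (3.12–25 μg/mL) 1 h at 37 °C, then put on Vero cells for plaque reduction: agarose overlay with MgCl2, 72 h, crystal violet staining. %VI against virus control; triplicate independent experiments.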"}, "Human alphaherpesvirus 1 [13]": {"test_system": "Human alphaherpesvirus 1", "experiment": "Virucidal activity against ACV-resistant Herpes simplex virus 1 AR-29 infected in African green monkey Vero cells assessed as inhibition of viral inhibition at 3.12 to 25 ug/mL measured after 1 hr by plaque reduction assay", "assay_type": "functional, organism-based", "in_short": "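HSV-1 AR-29 suspension is incubated with mangiferin (3.12–25 μg/mL) for 1 h at 37 °C, then titrated by plaque reduction on Vero cells. Agarose/MgCl2 overlay, 72 h, crystal violet stain. %VI is taken against virus control. Triplicate independent experiments.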"}, "Human alphaherpesvirus 1 [14]": {"test_system": "Human alphaherpesvirus 1", "experiment": "Antiviral activity against ACV-sensitive Herpes simplex virus 1 KOS infected in African green monkey Vero cells assessed as inhibition of viral infection measured after 72 hrs by crystal violet staining based plaque reduction assay", "assay_type": "functional, organism-based", "settings": "Human alphaherpesvirus 1, strain KOS", "in_short": "as §1"}, "Human alphaherpesvirus 1 [15]": {"test_system": "Human alphaherpesvirus 1", "experiment": "Antiviral activity against ACV-resistant Herpes simplex virus 1 AR-29 infected in male Balb/c mouse assessed as reduction in zosteriform lesion at 0.7% w/w applied topically 5 times a day at 3 hrs interval for 10 days measured on day 5 post infection", "assay_type": "functional, organism-based", "in_short": "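Balb/c mice, 5 weeks old, six per group. Right mid-flank depilated under i.p. anaesthesia, needle-scarified 24 h later and inoculated with 70 μL HSV-1 AR-29 (10^5 PFU/mL). Topical 0.7% w/w O/W emulsion or ACV cream (50 mg/g) starts 4 h post-infection, 5 times daily for 10 days. Lesions are scored daily.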"}, "[16]": {"experiment": "Toxicity in Balb/c mouse infected with ACV-sensitive Herpes simplex virus 1 KOS assessed as death at 0.7% w/w applied topically 5 times a day at 3 hrs interval for 10 days measured on day 10 post infection", "settings": "in vivo, topical_or_ocular"}},
  "note": "Active and inactive are the calls of the source. No cut-off for these calls is given here.",
  "data": [
    {"smiles": "O=c1c2cc(O)c(O)cc2oc2cc(O)c([C@@H]3O[C@H](CO)[C@@H](O)[C@H](O)[C@H]3O)c(O)c12", "note": "[MANGIFERIN]", "values": [
      {"measurement": "Activity", "setting": "Human alphaherpesvirus 1 [1]", "result": "inactive"},
      {"measurement": "selectivity ratio", "setting": "[2]", "result": "> 172"},
      {"measurement": "Activity", "setting": "Human alphaherpesvirus 1 [3]", "result": "inactive"},
      {"measurement": "Activity", "setting": "Human alphaherpesvirus 1 [4]", "result": "inactive"},
      {"measurement": "inhibition at 3.12 µg/mL", "setting": "Human alphaherpesvirus 1 [5]", "result": 37.5, "unit": "%"},
      {"measurement": "inhibition at 12.5 µg/mL", "setting": "Human alphaherpesvirus 1 [6]", "result": 100, "unit": "%"},
      {"measurement": "Activity", "setting": "Human alphaherpesvirus 1 [7]", "result": "inactive"},
      {"measurement": "inhibition at 12.5 µg/mL", "setting": "Human alphaherpesvirus 1 [8]", "result": 100, "unit": "%"},
      {"measurement": "Activity", "setting": "Human alphaherpesvirus 1 [9]", "result": 54.1, "unit": "%"},
      {"measurement": "Activity", "setting": "Human alphaherpesvirus 1 [10]", "result": 29.6, "unit": "%"},
      {"measurement": "Activity", "setting": "Human alphaherpesvirus 1 [11]", "result": "inactive"},
      {"measurement": "inhibition at 25 µg/mL", "setting": "Human alphaherpesvirus 1 [12]", "result": 74.8, "unit": "%"},
      {"measurement": "inhibition", "setting": "Human alphaherpesvirus 1 [13]", "result": "Active"},
      {"measurement": "IC50", "setting": "Human alphaherpesvirus 1 [14]", "result": 3.5, "unit": "µg/mL"},
      {"measurement": "Activity", "setting": "Human alphaherpesvirus 1 [15]", "result": "Active"},
      {"measurement": "Activity", "setting": "[16]", "result": "Non-Toxic"}
    ]}
  ]
}
